# Where a SMILES comes first, the peptide text is derived from it. Bridges are numbered along the chain shown (N, C = ends). [ ]: non-standard residue; d: D form. The star is where a group is joined. X1 = CC[C@H](C)CCCCC(=O)*; Dab = NCC[C@H](N)C(=O)O
# Columns and labels:
# rats [1] = assay: Maximal tolerability dose; assay type: in vivo; settings: intraperitoneal
# patients = settings: cited from earlier work
# rats [2] = assay: Renal histological examination; assay type: in vivo; settings: rat kidney; for histological lesions during the first 2 h: PAS stain; for maximal SQS: mean ± SD, SD
# [3] = Plasma PK of CMS/CMS-E2 and formed colistin/colistin B; assay type: in vivo, rats; settings: rat plasma, LC-MS/MS, NCA, mean ± SD
# Summary of the method: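 Male Sprague-Dawley rats were dosed once i.p. in saline, and serial jugular-vein blood was taken before and after dosing. Blood was heparinised (1%), spun at 4,982 × g for 10 min at 4 °C, and plasma stored at −70 °C. Plasma (40 µL) went through WCX solid-phase extraction with polymyxin B1 internal standard, then LC-MS/MS. Prodrug was total (acid-hydrolysed) minus free analyte. […] Values are mean ± SD, compared by Wilcoxon rank sum.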
# [4] = physiologically-based PK model; cited from earlier work
# rats [5] = assay: PK-TD model, TD component; assay type: in vivo; settings: i.p., mean ± SD
# Summary of the method: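 Plasma creatinine and BUN time courses were linked to plasma colistin/colistin B through an indirect hypothetical effect compartment. K_e is the rate constant from the central to the effect compartment. The effect was linear: E = E₀ + S·C_e, with E₀ the pre-dose baseline. T_lag was calculated as 1/K_e. Fit was judged by R², AIC, BIC and visual inspection. Parameters are mean ± SD.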
# rats [6] = assay: Kidney injury biomarkers: plasma CR and BUN; assay type: in vivo; settings: rat plasma, mean ± SD
# Summary of the method: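 Rats (male Sprague-Dawley) received one i.p. injection in saline, with a saline control group. Plasma came from serial heparinised jugular-vein samples, plus blood taken at sacrifice in a second cohort. Creatinine and blood urea nitrogen were measured on an automatic biochemical analyser. Peak levels and times to peak were taken from the time profiles and given as mean ± SD.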
# [7] = Kidney PK of CMS/CMS-E2 and formed colistin/colistin B; assay type: in vivo, rats; settings: for Cmax CMS/CMS-E2 in kidneys / Cmax formed colistin/colistin B in kidneys: mean ± SD; for Kp: kidney (cortex) / plasma, colistin/colistin B
# Summary of the method: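 Male Sprague-Dawley rats (300 ± 15 g) got one i.p. dose in saline. At each sampling time rats were anaesthetised with tiletamine-zolazepam (40 mg/kg) and killed, and the left kidney was frozen at −70 °C. Kidney cortex was homogenised in saline (1:10 m/v, 1% BSA). Samples went through WCX solid-phase extraction with polymyxin B1 internal standard, then LC-MS/MS. Prodrug was calculated as total (after […] sulfuric acid hydrolysis) minus free colistin/colistin B. Parameters came from non-compartmental analysis.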
# [8] = PK-TD model, PK component; assay type: in vivo; settings: rats, single i.p. CMS 10 mg/kg CBA, one-compartment PK-TD model, mean ± SD
# Summary of the method: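 Plasma prodrug and formed colistin/colistin B concentrations after i.p. dosing were fitted by a compartmental model. The final model used one compartment each for prodrug and formed drug, a conversion rate constant, and linear first-order total clearance from both. Fit was judged by R², AIC, BIC and visual inspection. Estimates are mean ± SD.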
# [9] = rats; CMS and formed colistin; cited from earlier work
# [10] = cited from earlier work
# [11] = test system: human kidney proximal tubular HK-2 cells; settings: identical dose of 0.75 mM; cited from earlier work
# [12] = cited from earlier work; remark: listed apart in the source
# rats [13] = assay: Regression of kidney colistin/colistin B concentrations against CR, BUN, SQS; assay type: in vivo; settings: 95% CI
# [14] = single i.p. CMS or CMS-E2 20 mg/kg CBA
# [15] = rat kidney cortex, single i.p. CMS 10 mg/kg CBA, LC-MS/MS, NCA
# [16] = rat kidney cortex, single i.p. CMS 10 mg/kg CBA, LC-MS/MS, SD
# [17] = rat kidney cortex, single i.p. CMS or CMS-E2 20 mg/kg CBA, LC-MS/MS, NCA
# [18] = rat kidney cortex, single i.p. CMS or CMS-E2 20 mg/kg CBA, LC-MS/MS, SD
# [19] = rats, single i.p. CMS or CMS-E2 20 mg/kg CBA
# [20] = rat kidney cortex, single i.p. CMS 20 mg/kg CBA, LC-MS/MS, NCA
molecule,measurement,setting,value
colistin methanesulphonate [CMS],maximal tolerability dose,rats [1],20 mg/kg CBA
same,incidence of CMS-associated nephrotoxicity,patients; meta-analyses,up to 48%
same,histological lesions during the first 2 h,rats [2]; single i.p. CMS 10 mg/kg CBA,No obvious histological lesion
same,histological lesions during the first 2 h,rats [2]; [14],No obvious histological lesion
same,recovery of histological damage at 8 h,rats [2]; single i.p. CMS 10 mg/kg CBA,most of the damage was completely recovered
same,maximal SQS,rats [2]; single i.p. CMS 10 mg/kg CBA,2.00 ± 0.00
same,recovery of histological damage at 24 h,rats [2]; single i.p. CMS 20 mg/kg CBA,all damage was completely recovered
same,maximal SQS,rats [2]; [14],3.00 ± 0.00
same,AUC0-inf CMS/CMS-E2 in plasma,[3]; single i.p. CMS 10 mg/kg CBA,30.7 ± 0.763 mg·h/L
same,CL/F CMS/CMS-E2,[3]; single i.p. CMS 10 mg/kg CBA,5.42 ± 0.132 mL/min/kg
same,Cmax CMS/CMS-E2 in plasma,[3]; single i.p. CMS 10 mg/kg CBA,21.4 ± 0.727 mg/L
same,Tmax CMS/CMS-E2 in plasma,[3]; single i.p. CMS 10 mg/kg CBA,20 ± 7.08 min
same,Vd/F CMS/CMS-E2,[3]; single i.p. CMS 10 mg/kg CBA,213 ± 36.2 mL/kg
same,t1/2 CMS/CMS-E2 in plasma,[3]; single i.p. CMS 10 mg/kg CBA,27.2 ± 4.08 min
same,AUC0-inf CMS/CMS-E2 in plasma,[3]; [14],149 ± 69.6 mg·h/L
same,CL/F CMS/CMS-E2,[3]; [14],2.99 ± 2.02 mL/min/kg
same,Cmax CMS/CMS-E2 in plasma,[3]; [14],39.5 ± 13.7 mg/L
same,Tmax CMS/CMS-E2 in plasma,[3]; [14],78 ± 27.5 min
same,Vd/F CMS/CMS-E2,[3]; [14],266 ± 81.6 mL/kg
same,t1/2 CMS/CMS-E2 in plasma,[3]; [14],76.4 ± 33.4 min
same,renal CMS conversion,[4],< 1%
same,S (slope between colistin/colistin B concentration in effect compartment and CR),rats [5]; E = E0 + S·Ce,20.9 ± 9.13 mmol/g
same,"Ke (rate from colistin/colistin B central compartment to effect compartment), BUN","rats [5]; indirect link PK-TD model, effect = BUN",0.157 ± 0.100 h⁻¹
same,"Ke (rate from colistin/colistin B central compartment to effect compartment), CR","rats [5]; indirect link PK-TD model, effect = plasma CR",0.833 ± 0.555 h⁻¹
same,"Tlag (lag time), BUN","rats [5]; reciprocal of Ke, effect = BUN",8.45 ± 4.08 h
same,"Tlag (lag time), CR","rats [5]; reciprocal of Ke, effect = plasma CR",1.73 ± 1.22 h
same,peak BUN level,rats [6]; single i.p. CMS 10 mg/kg CBA,8.09 ± 1.66 mmol/L
same,peak CR level,rats [6]; single i.p. CMS 10 mg/kg CBA,31.3 ± 5.41 µmol/L
same,time of peak BUN,rats [6]; single i.p. CMS 10 mg/kg CBA,5.00 ± 0.00 h
same,time of peak CR level,rats [6]; single i.p. CMS 10 mg/kg CBA,2.67 ± 1.70 h
same,peak BUN level,rats [6]; [14],17.8 ± 3.83 mmol/L
same,peak CR level,rats [6]; [14],93.1 ± 29.8 µmol/L
same,time of peak BUN,rats [6]; [14],7.82 ± 1.34 h
same,time of peak CR level,rats [6]; [14],5.36 ± 1.30 h
same,Tmax CMS/CMS-E2 in kidneys,[7]; [15],2 h
same,Cmax CMS/CMS-E2 in kidneys,[7]; [16],64.2 ± 38.1 µg/g
same,AUC0-inf CMS/CMS-E2 in kidneys,[7]; [17],1620 µg·h/g
same,Tmax CMS/CMS-E2 in kidneys,[7]; [17],4 h
same,t1/2 CMS/CMS-E2 in kidneys,[7]; [17],61.8 min
same,Cmax CMS/CMS-E2 in kidneys,[7]; [18],281 ± 92.8 µg/g
same,"CMS concentration in renal tissue at 6, 8 h","[7]; rat kidney, single i.p. CMS 10 mg/kg CBA, LC-MS/MS",below the lower limit
same,CMS concentration in renal tissue at 24 h,"[7]; rat kidney, single i.p. CMS 20 mg/kg CBA, LC-MS/MS",below the lower limit
same,"Kidney/plasma ratio of Cmax, CMS/CMS-E2",[7]; [19],7.11
same,CLCMS/CMS-E2 (total body clearance),[8],5.14 ± 0.196 mL/min/kg
same,Ka CMS/CMS-E2 (absorption rate),[8],2.02 ± 0.260 h⁻¹
same,V (volume of distribution),[8],194 ± 12.8 mL/kg
same,t1/2 in prior reports,[9],20 to 40 min
colistin A,plasma protein binding,[10],56.6 ± 9.25%
same,apoptotic effect relative to colistin B,[11],three times
"CC[C@H](C)CCCCC(=O)N[C@@H](CCN)C(=O)N[C@H](C(=O)N[C@@H](CCN)C(=O)N[C@H]1CCNC(=O)[C@H]([C@@H](C)O)NC(=O)[C@H](CCN)NC(=O)[C@H](CCN)NC(=O)[C@H](CC(C)C)NC(=O)[C@@H](CC(C)C)NC(=O)[C@H](CCN)NC1=O)[C@@H](C)O [colistin, Colistin] (X1-[Dab]T[Dab][Dab][Dab][dL]L[Dab][Dab]T; lactam 4-C)",steady-state trough concentration associated with increased nephrotoxicity,patients; plasma colistin,> 2.2 mg/L
same,AUC0-inf formed colistin/colistin B in plasma,[3]; single i.p. CMS 10 mg/kg CBA,2.05 ± 0.371 mg·h/L
same,Cmax formed colistin/colistin B in plasma,[3]; single i.p. CMS 10 mg/kg CBA,0.764 ± 0.123 mg/L
same,Tmax formed colistin/colistin B in plasma,[3]; single i.p. CMS 10 mg/kg CBA,2.00 ± 0.00 h
same,t1/2 formed colistin/colistin B in plasma,[3]; single i.p. CMS 10 mg/kg CBA,44.4 ± 4.61 min
same,AUC0-inf formed colistin/colistin B in plasma,[3]; [14],23.1 ± 7.46 mg·h/L
same,Cmax formed colistin/colistin B in plasma,[3]; [14],3.99 ± 1.52 mg/L
same,Tmax formed colistin/colistin B in plasma,[3]; [14],3.55 ± 0.891 h
same,t1/2 formed colistin/colistin B in plasma,[3]; [14],113 ± 40.3 min
same,fraction undergoing glomerular filtration into the tubular lumen,[12],18%
same,Kp,"[7]; male, Sprague-Dawley, rat, ip, 10 mg/kg CBA, Kidney/plasma ratio of AUC0-inf, rats, single i.p. CMS 10 mg/kg CBA",31.6
same,Kp,"[7]; male, Sprague-Dawley, rat, ip, 10 mg/kg CBA, Kidney/plasma ratio of Cmax, rats, single i.p. CMS 10 mg/kg CBA",13.7
same,Kp,"[7]; male, Sprague-Dawley, rat, ip, 20 mg/kg CBA, Kidney/plasma ratio of AUC0-inf, rats, single i.p. CMS or CMS-E2 20 mg/kg CBA",26.1
same,tissue level at time at 8 h,"[7]; male, Sprague-Dawley, rat, kidney cortex, ip, 10 mg/kg CBA, SD",3550 ± 594 ng/g
same,tissue level at time at 24 h,"[7]; male, Sprague-Dawley, rat, kidney cortex, ip, 20 mg/kg CBA, SD",5970 ± 1850 ng/g
same,AUC0-inf formed colistin/colistin B in kidneys,[7]; [15],64.7 µg·h/g
same,Tmax formed colistin/colistin B in kidneys,[7]; [15],2 h
same,t1/2 formed colistin/colistin B in kidneys,[7]; [15],72.6 min
same,Cmax formed colistin/colistin B in kidneys,[7]; [16],10.4 ± 3.13 µg/g
same,AUC0-inf formed colistin/colistin B in kidneys,[7]; [20],603 µg·h/g
same,t1/2 formed colistin/colistin B in kidneys,[7]; [20],374 min
same,Tmax formed colistin/colistin B in kidneys,[7]; [17],6 h
same,Cmax formed colistin/colistin B in kidneys,[7]; [18],53.6 ± 11.0 µg/g
same,"Kidney/plasma ratio of Cmax, colistin/colistin B",[7]; [19],12.7
same,regression coefficient between kidney concentration and SQS,rats [13]; ordered logistic regression,0.10
same,regression coefficient between kidney concentration and contemporaneous BUN,rats [13]; simple linear regression,0.27
same,regression coefficient between kidney concentration and contemporaneous CR,rats [13]; simple linear regression,0.74
same,CLcolistin/colistin B (total body clearance),[8],2.57 ± 0.420 mL/min/kg
same,t1/2 in prior reports,[9],32 to 108 min
